Reference: ChEMBL document CHEMBL1144030, “Synthesis of a potent and selective (18)F-labeled delta-opioid receptor antagonist derived from the Dmt-Tic pharmacophore for positron emission tomography imaging” (J Med Chem, 2008)
Square brackets hold non-standard residues; d marks the D form. Peptide text beside a SMILES is read from it. * marks the point of attachment. Dmt = Cc1cc(O)cc(C)c1C[C@H](N)C(=O)O; Tic = O=C(O)[C@@H]1Cc2ccccc2CN1; Cbz = O=C(OCc1ccccc1)*

Columns and labels:
Rattus norvegicus = species on record: Rattus norvegicus; assay: Ratio of Ki for mu opioid receptor to delta opioid receptor in Sprague-Dawley rat brain P2 synaptosomal membrane
Summary of the method: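 Ratio of Ki values from rat brain P2 synaptosome competition binding (2.5 h, 23 °C, equilibrium; filtration on polyethylenimine-treated GFC filters). Ki by Cheng-Prusoff from duplicate assays at five to eight doses, 3–5 independent preparations.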

[1] = target: Delta-type opioid receptor (Rattus norvegicus, UniProt P33533); assay: Displacement of [3H]deltorphin2 from delta opioid receptor in Sprague-Dawley rat brain P2 synaptosomal membrane
Sequence of Delta-type opioid receptor (Rattus norvegicus, UniProt P33533) (P33533 whole entry): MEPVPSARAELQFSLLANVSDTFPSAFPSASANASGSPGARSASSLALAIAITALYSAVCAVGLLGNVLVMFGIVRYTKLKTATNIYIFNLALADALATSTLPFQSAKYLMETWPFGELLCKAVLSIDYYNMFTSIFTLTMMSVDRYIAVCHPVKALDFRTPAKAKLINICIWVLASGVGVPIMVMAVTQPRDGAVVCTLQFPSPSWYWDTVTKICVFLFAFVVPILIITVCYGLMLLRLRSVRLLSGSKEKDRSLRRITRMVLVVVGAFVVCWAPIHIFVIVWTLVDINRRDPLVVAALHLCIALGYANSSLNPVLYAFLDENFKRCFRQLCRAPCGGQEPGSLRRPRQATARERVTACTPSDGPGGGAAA
Summary of the method: (§1)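 Competition binding on rat brain P2 synaptosomes, preincubated to strip endogenous opioids and stored at −80 °C in buffered 20% glycerol. Equilibrium 2.5 h at 23 °C. Separation on GFC filters presoaked in 0.1% polyethylenimine, washed three times with ice-cold buffered BSA. Duplicates, five to eight doses, 3–5 independent membrane preparations; Ki by Cheng-Prusoff, mean ± SE.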

Mu-type opioid receptor [2] = target: Mu-type opioid receptor (Cavia porcellus, UniProt P97266); assay: Agonist activity at mu opioid receptor in Hartley guinea pig assessed as inhibition of electrically evoked-contraction; type: functional
Sequence of Mu-type opioid receptor (Cavia porcellus, UniProt P97266) (P97266 whole entry): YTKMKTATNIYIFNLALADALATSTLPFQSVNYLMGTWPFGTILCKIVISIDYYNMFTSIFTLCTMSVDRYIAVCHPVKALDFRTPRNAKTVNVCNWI
Summary of the method: (§2)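 Isolated tissue: single mouse vas deferens (delta) or myenteric plexus longitudinal muscle strips, 2–3 cm, from small intestine of male Hartley guinea pigs (mu), in organ baths with balanced salt solution, pH 7.5. Inhibition of electrically evoked contraction; IC50 (nM) from dose-response curves, mean ± SE of five or six separate assays.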

Mu-type opioid receptor [3] = target: Mu-type opioid receptor (Rattus norvegicus, UniProt P33535); assay: Displacement of [3H]DAMGO from mu opioid receptor in Sprague-Dawley rat brain P2 synaptosomal membrane; summary of the method: as §1
Sequence of Mu-type opioid receptor (Rattus norvegicus, UniProt P33535) (P33535 whole entry): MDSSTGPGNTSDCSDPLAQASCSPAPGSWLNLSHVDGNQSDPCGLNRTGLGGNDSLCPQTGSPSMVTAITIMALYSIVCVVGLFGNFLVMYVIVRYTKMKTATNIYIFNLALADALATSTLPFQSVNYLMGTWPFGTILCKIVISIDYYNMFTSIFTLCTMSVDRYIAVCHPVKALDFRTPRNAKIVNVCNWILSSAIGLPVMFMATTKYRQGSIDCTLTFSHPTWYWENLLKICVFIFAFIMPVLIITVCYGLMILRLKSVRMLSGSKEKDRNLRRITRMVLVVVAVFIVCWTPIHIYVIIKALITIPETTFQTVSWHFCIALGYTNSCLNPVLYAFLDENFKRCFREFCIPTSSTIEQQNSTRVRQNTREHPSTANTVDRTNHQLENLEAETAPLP

[4] = target: T1, Delta-type opioid receptor (Mus musculus, UniProt P32300); assay: Antagonist activity at delta opioid receptor in electrically stimulated-mouse vas deferens; type: functional, tissue-based; conditions: read-out: pA2 (converted)
T1 sequence (P32300 whole entry): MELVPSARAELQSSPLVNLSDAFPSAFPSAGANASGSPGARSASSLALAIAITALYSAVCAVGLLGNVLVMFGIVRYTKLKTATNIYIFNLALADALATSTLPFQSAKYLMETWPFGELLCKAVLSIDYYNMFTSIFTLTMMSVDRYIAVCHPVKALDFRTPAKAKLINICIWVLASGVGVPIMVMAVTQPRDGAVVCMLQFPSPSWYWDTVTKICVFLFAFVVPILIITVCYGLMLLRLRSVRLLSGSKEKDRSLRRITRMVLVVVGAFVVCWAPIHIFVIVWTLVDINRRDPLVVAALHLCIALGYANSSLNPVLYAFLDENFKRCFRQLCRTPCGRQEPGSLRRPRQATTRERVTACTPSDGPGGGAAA
Summary of the method: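 Mouse vas deferens in organ bath with physiological salt buffer, pH 7.5, electrically stimulated. Antagonism measured against the delta agonist deltorphin-II and expressed as pA2 derived by Schild plot.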

[5] = target: T1, Delta-type opioid receptor; assay: Agonist activity at delta opioid receptor in mouse vas deferens assessed as inhibition of electrically evoked-contraction; type: functional, tissue-based; summary of the method: as §2

Work on `Cc1cc(O)cc(C)c1C[C@H](N)C(=O)N1Cc2ccccc2C[C@@H]1C(=O)N[C@@H](Cc1ccccc1)C(=O)N[C@@H](CCCCNC(=O)c1ccc(F)cc1)C(=O)O` yielded a Ratio Ki (Rattus norvegicus) of 53.

For `Cc1cc(O)cc(C)c1C[C@H](N)C(=O)N1Cc2ccccc2C[C@H]1C(=O)N[C@@H](Cc1ccccc1)C(=O)N[C@@H](CCCCNC(=O)OCc1ccccc1)C(=O)O` (H-[Dmt][Tic]FK(Cbz)-OH), the Ki [1] was 0.019 nM, the IC50 (Mu-type opioid receptor [2]) was greater than 10000 nM and the Ki (Mu-type opioid receptor [3]) was 2.75 nM.

For `Cc1cc(O)cc(C)c1C[C@H](N)C(=O)N1Cc2ccccc2C[C@@H]1C(=O)NCCCC[C@H](NC(=O)c1ccc(F)cc1)C(=O)O`, the Ki [1] was 0.172 nM, the IC50 (Mu-type opioid receptor [2]) was 1920 nM and the Ratio Ki (Rattus norvegicus) was 240. The Ki (Mu-type opioid receptor [3]) was 41.2 nM and the Kb [4] was 5.62 nM.

Compound `Cc1cc(O)cc(O)c1C[C@H](N)C(=O)N1Cc2ccccc2C[C@@H]1C(=O)N[C@@H](Cc1ccccc1)C(=O)N[C@@H](CCCCNC(=O)OCc1ccccc1)C(=O)O` has a Ratio Ki (Rattus norvegicus) of 145.

Compound `Cc1cc(O)cc(C)c1C[C@H](N)C(=O)N1Cc2ccccc2C[C@H]1C(=O)N[C@@H](Cc1ccccc1)C(=O)N[C@@H](CCCCNC(=O)c1ccc(F)cc1)C(=O)O` has a Ki [1] of 0.248 nM, an IC50 (Mu-type opioid receptor [2]) of 50.6 nM and an IC50 [5] of 5180 nM. It also gave a Ki (Mu-type opioid receptor [3]) of 13.2 nM and a Kb [4] of 0.355 nM.
